Experiment [1] can be described thus: inhibitors of TNFa-induced NFkB p65 translocation, primary screen, imaging, HUVEC, MLSMR starter and 10KST1 sets (AID 438;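 active means inhibition above 20% together with a positive visual image hit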;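 further: compound added about 3h40 before a 20 min TNFalpha stimulation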;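 on inhibition: signal is the nuclear over cytoplasmic p65 intensity ratio per well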). The settings on record: HUVEC TNFa-induced p65 nuclear translocation; cell count: measured here: nuclei count (cytotoxicity indicator), at 2.08 µM; inhibition: at 2 µM, stronger effect = higher value, 0% TNFa-plus-vehicle, 100% no-TNFa wells.
A short description of experiment [2]: inhibitors of mutant huntingtin aggregation, primary screen, imaging, exon1htt(103Q)mCFP cells, high-content imaging (AID 483;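 active means visual image review flags a hit and inhibition of aggregation exceeds 20%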;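 further: compound exposure lasted 3 days before fixation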;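 on nuclei count: percent of the per-plate median nuclei count of sample wells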). The settings on record: exon1htt(103Q)mCFP cell line, aggregate imaging, at 2 µM; inhibition of aggregation: stronger effect = higher value; nuclei count: measured here: cell count, toxicity.
Experiment [3] is described as follows: inhibitors of E-selectin induction by TNFa, primary screen, imaging, HUVEC, immunofluorescence, MLSMR starter and 10KST1 sets (AID 487;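 active means visually confirmed hit in the image check and inhibition above 20%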;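 on inhibition: signal is fraction of cell area covered by stained E-selectin grains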;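 on nuclei count: 100% = median nuclei count of all wells on the same plate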). The settings on record: HUVEC TNFalpha-induced E-selectin immunofluorescence imaging, at 2 µM; inhibition: stronger effect = higher value; nuclei count: measured here: cell number, toxicity.
In experiment [4] the target is Voltage-gated potassium channel subunit beta-2 (Rattus norvegicus) (UniProt P62483). As to the kind of experiment: KvBeta enzyme negative modulators, primary screen, biochemical, NADPH fluorescence (AID 622;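 active means fluorescence slope higher than the sample average by over 3 SD, cut at about -0.22 in these data, passing the limit was not always enough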;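 further: slope of raw intensity against log time taken from 70 to 1610 s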). The settings on record: recombinant KvBeta, 4-cyanobenzaldehyde reduction, at 10 µM, stronger effect = higher value.
Experiment [5] shares this target. As to the kind of experiment: KvBeta positive modulators, primary screen, biochemical, NADPH fluorescence (AID 623;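 active means NADPH fluorescence slope more negative than the mean of all samples by about 3 SD, 99.7% confidence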;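 further: fluorescence intensity change per second fitted from 20 to 320 s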). The settings on record: Recombinant KvBeta, NADPH fluorescence decrease slope, 10 min; at 10 µM; stronger effect = lower value.
The target of experiment [6] is Muscarinic acetylcholine receptor M4 (Homo sapiens) (UniProt P08173). Description: compounds altering M4/GIRK thallium flux, either direction, primary screen, M4 allosteric agonist project, cell-based, HEK293 M4/GIRK, BTC-AM (AID 625;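 active means fluorescence slope after compound addition differing from the mean of all tested samples at 99.7% confidence, mostly higher but some lower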;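 further: thallium influx through GIRK channels coupled to M4 in HEK293 cells with BTC-AM dye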). The settings on record: at 10 µM, actives lie on both sides. The procedure, abridged:
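assay system = HEK293 cells with M4 receptor and GIRK channels | medium = pH 7.3 thallium assay buffer | doses = 10 µM final, single point | timing = cells overnight at 37 °C, BTC-AM loading 1 h, reads 2 min total | signal = BTC-AM fluorescence, 1 Hz kinetic reads | read-out = post-addition slope, 15–24 s, of baseline-normalized fluorescence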

The nature of experiment [7]: inhibitors of Sendai virus-induced IRF3 signaling, primary screen, TLR/RLR signaling modifier project, cell-based, Sendai virus stimulus, luciferase, 10K MLSCN set (AID 602276).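 Further: firefly luciferase from ISG56 promoter only with Renilla not read in this screen; 0% = Sendai virus plus DMSO and 100% = medium plus DMSO without virus.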 The settings on record: HEK293 RL24 IRF3 luciferase reporter, at 10 µM, stronger effect = higher value. (Reporter assays use an easily measured gene product as a stand-in for the process of interest.)
Experiment [8] can be described thus: inhibitors of poly I:C-induced TLR3 signaling, primary screen, cell-based, poly I:C stimulus, luciferase, 10K MLSCN set (AID 602277;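 active means inhibition of the reporter signal at or above 50%; inactive means inhibition below 50%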). The settings on record: HEK293-TLR3 RL24 IRF3 luciferase reporter, at 10 µM, stronger effect = higher value.

One may read the inhibition as the change of the read-out against control, counted positive when it falls.

Active and inactive are the calls of the source.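 How the source made its calls, unless noted: active means inhibition at or above 50% at 10 µM; inactive means inhibition below 50%.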

Chain of Muscarinic acetylcholine receptor M4 (Homo sapiens) (P08173 whole entry, looked up): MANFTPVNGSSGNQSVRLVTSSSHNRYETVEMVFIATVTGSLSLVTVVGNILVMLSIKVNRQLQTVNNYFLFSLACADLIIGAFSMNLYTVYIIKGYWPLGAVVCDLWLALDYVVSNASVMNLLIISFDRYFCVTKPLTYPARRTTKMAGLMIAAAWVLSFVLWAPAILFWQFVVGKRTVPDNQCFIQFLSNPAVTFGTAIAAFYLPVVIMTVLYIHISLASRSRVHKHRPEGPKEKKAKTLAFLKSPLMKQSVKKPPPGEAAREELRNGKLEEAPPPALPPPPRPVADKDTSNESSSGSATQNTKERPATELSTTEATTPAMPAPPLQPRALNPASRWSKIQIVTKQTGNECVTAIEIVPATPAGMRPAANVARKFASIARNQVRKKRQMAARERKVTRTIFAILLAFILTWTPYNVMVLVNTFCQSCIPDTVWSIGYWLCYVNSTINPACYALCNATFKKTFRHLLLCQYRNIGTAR
Chain of Voltage-gated potassium channel subunit beta-2 (Rattus norvegicus) (P62483 whole entry, looked up): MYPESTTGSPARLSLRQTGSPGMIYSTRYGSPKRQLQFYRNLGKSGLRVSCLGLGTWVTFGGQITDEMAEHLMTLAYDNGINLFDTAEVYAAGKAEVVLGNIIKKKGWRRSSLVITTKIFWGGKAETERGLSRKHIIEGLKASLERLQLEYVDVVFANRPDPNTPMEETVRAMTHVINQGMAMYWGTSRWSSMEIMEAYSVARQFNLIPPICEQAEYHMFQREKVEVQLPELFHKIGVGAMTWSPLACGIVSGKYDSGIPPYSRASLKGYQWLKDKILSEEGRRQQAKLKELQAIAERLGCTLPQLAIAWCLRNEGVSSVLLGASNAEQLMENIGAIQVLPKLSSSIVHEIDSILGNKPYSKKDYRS

`CCC(=O)/C=C1\Sc2ccc(OC)cc2N1CCO`: the cell count in experiment [1] turned out to be 626. Moreover, the inhibition in experiment [1] was 2.4% (inactive); in experiment [3], -28.2% (inactive); in experiment [7], 21.2% (inactive); in experiment [8] it was 9.17% (inactive). Further, in experiment [2], the inhibition of aggregation was -1.7% (inactive). Moreover, the nuclei count worked out at 93.6% in experiment [2] and 85.1% in experiment [3]. Further, the fluorescence slope in experiment [4] was -0.577 (inactive); in experiment [6], 0.0067 (inactive). Besides, in experiment [5], the NADPH fluorescence slope is -3.8e-05 (inactive).
For `CCn1c(=O)n(CC(=O)NCc2ccccc2OC)c(=O)c2ccccc21`, the cell count in experiment [1] stood at 467. In addition, the inhibition in experiment [1] is -30.1% (inactive); in experiment [3], -106% (inactive); in experiment [7] it was 18.2% (inactive); in experiment [8], 23.1% (inactive). Further, the inhibition of aggregation in experiment [2] is -16.5% (inactive). For the same compound, the nuclei count was determined as 100% in experiment [2] and 92% in experiment [3]. The fluorescence slope in experiment [4] is -0.555 (inactive); in experiment [6], 0.00528 (inactive). The NADPH fluorescence slope in experiment [5] is -4.7e-05 (inactive).
As for `COc1ccc(OC)c(CNC(=O)CCN2C(=O)COc3ccccc32)c1`, the cell count in experiment [1] came out at 663. Also, the inhibition is 14.4% (inactive) in experiment [1], -29.9% (inactive) in experiment [3], -19.9% (inactive) in experiment [7] and -11.1% (inactive) in experiment [8]. Besides, in experiment [2], the inhibition of aggregation is 21.7% (inactive). Moreover, the nuclei count is 64% in experiment [2] and 110% in experiment [3]. For the same compound, the fluorescence slope was -0.479 (inactive) in experiment [4] and 0.00555 (inactive) in experiment [6]. Also, the NADPH fluorescence slope in experiment [5] is -6e-05 (inactive).
As to `Cc1ccc(Cn2c(C)nc3c(c2=O)c2nc4ccccc4nc2n3Cc2ccco2)cc1`, the cell count in experiment [1] was 623. Also, the inhibition in experiment [1] was -5.4% (inactive); in experiment [3] it was -33.1% (inactive); in experiment [7], 16.5% (inactive); in experiment [8], 28.3% (inactive). Also, in experiment [2], the inhibition of aggregation was -11% (inactive). The nuclei count in experiment [2] was 111%; in experiment [3], 91.7%. The fluorescence slope in experiment [4] was -0.557 (inactive); in experiment [6] it was 0.00181 (inactive). In addition, the NADPH fluorescence slope in experiment [5] is -5.9e-05 (inactive).
As to `COc1ccccc1-c1cn[nH]c(=S)n1`, in experiment [1], the cell count is 428. Moreover, the inhibition in experiment [1] was 1.6% (inactive); in experiment [3], -41.2% (inactive); in experiment [7] it was -32.7% (inactive); in experiment [8], -25.8% (inactive). For the same compound, the inhibition of aggregation in experiment [2] is 4.2% (inactive). Also, the nuclei count in experiment [2] stood at 93%; in experiment [3], 101%. Besides, the figures for the fluorescence slope in experiment [4] and in experiment [6] were -0.576 (inactive) and 0.00535 (inactive), respectively. Also, the NADPH fluorescence slope in experiment [5] was 2.7e-05 (inactive).
In the case of `N#CC(C(=O)C1CCCCC1)c1nc2ccccc2[nH]1` (stereo not given), the cell count in experiment [1] amounted to 723. For the same compound, the inhibition was -2% (inactive) in experiment [1], -107% (inactive) in experiment [3], 4.07% (inactive) in experiment [7] and -10.7% (inactive) in experiment [8]. In addition, the inhibition of aggregation in experiment [2] is -11.3% (inactive). Besides, the nuclei count was found to be 101% in experiment [2] and 128% in experiment [3]. The fluorescence slope in experiment [4] is -0.6 (inactive); in experiment [6], 0.00531 (inactive). Further, in experiment [5], the NADPH fluorescence slope was 3e-06 (inactive).
For the compound `O=C(NCCO)c1scc2c1OCCO2`, the cell count in experiment [1] was 572. Moreover, the inhibition in experiment [1] was -12.8% (inactive); in experiment [3] it was -15.2% (inactive); in experiment [7] it was 16.6% (inactive); in experiment [8], 19.5% (inactive). Further, the inhibition of aggregation in experiment [2] is 7.6% (inactive). Moreover, the results for the nuclei count in experiment [2] and in experiment [3] were 97.2% and 104%, respectively. In addition, the results for the fluorescence slope in experiment [4] and in experiment [6] were -0.327 (inactive) and 0.00603 (inactive), respectively. In addition, the NADPH fluorescence slope in experiment [5] is 6.5e-05 (inactive).
With `O=C(Cn1ccc2ccccc2c1=O)NCCC(=O)N1CCN(C2CCCCC2)CC1`, in experiment [1], the cell count stood at 510. Also, the inhibition was -3.8% (inactive) in experiment [1], 15.7% (inactive) in experiment [3], 9.9% (inactive) in experiment [7] and 18.5% (inactive) in experiment [8]. Moreover, the inhibition of aggregation in experiment [2] was 10.9% (inactive). The nuclei count in experiment [2] came to 83.8%; in experiment [3] it was 110%. Besides, the fluorescence slope is -0.395 (inactive) in experiment [4] and 0.00596 (inactive) in experiment [6]. The NADPH fluorescence slope in experiment [5] was 2.2e-05 (inactive).
With `COc1ccc(-n2ncc3c(NCc4ccc5c(c4)OCO5)ncnc32)cc1`, the cell count in experiment [1] was 360. Moreover, the inhibition is -4.3% (inactive) in experiment [1], -9.3% (inactive) in experiment [3], -4.14% (inactive) in experiment [7] and -24.9% (inactive) in experiment [8]. Moreover, the inhibition of aggregation in experiment [2] is 9.7% (inactive). Besides, the values for the nuclei count in experiment [2] and in experiment [3] were 94.3% and 105%, respectively. In addition, the fluorescence slope in experiment [4] is -0.539 (inactive); in experiment [6], 0.00526 (inactive). Besides, in experiment [5], the NADPH fluorescence slope was -4.4e-05 (inactive).
`O=C1CS/C(=N\C(=O)N2c3ccccc3Sc3ccccc32)N1`: in experiment [1], the cell count came to 373. In addition, the inhibition in experiment [1] was 8% (inactive); in experiment [3] it was -22.3% (inactive); in experiment [7], 12% (inactive); in experiment [8] it was 27.5% (inactive). Besides, the inhibition of aggregation in experiment [2] is 28.4% (inactive). Further, the nuclei count came to 87.6% in experiment [2] and 128% in experiment [3]. The results for the fluorescence slope in experiment [4] and in experiment [6] were -0.523 (inactive) and 0.00677 (inactive), respectively. In experiment [5], the NADPH fluorescence slope was -5.6e-05 (inactive).

These data come from PubChem BioAssay.
